Source: ChEMBL document CHEMBL1145421, “Discovery of novel antitumor antimitotic agents that also reverse tumor resistance” (J Med Chem, 2007)
The source made the active and inactive calls. No cut-off for these calls is given here.

Columns and labels:
U-251 = assay: Growth inhibition of U251 cells; format: functional; details: Homo sapiens
Bos taurus = species on record: Bos taurus; assay: Reduction of bovine brain tubulin polymerization
Method in brief: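 Bovine brain tubulin was purified by three assembly/disassembly cycles followed by ion exchange. Tubulin at 67 μM (2.5 mg/mL) in 1 M glutamate, pH 6.6, with 4% DMSO was preincubated with compound (2–20 μM) or ethanol for 15 min at 0 °C. Then 0.5 mM GTP was added, samples were warmed to 37 °C, and A340 was followed for about 60 min.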

EKVX = assay: Growth inhibition of EKVX cells; format: functional; details: Homo sapiens
SN12C = assay: Growth inhibition of SN12C cells; format: functional; details: Homo sapiens
[1] = Growth inhibition of Pgp deficient MCF7/VP cells expressing MRP1; format: functional, cell-based; details: Homo sapiens
Method in brief: (§1)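 NCI/ADR (Pgp-overexpressing) or MCF-7/VP (MRP1-expressing, Pgp-negative) cells were seeded at about 15% confluency and allowed to attach for 24 h. They were then exposed for 48 h to varying compound concentrations, limited by solubility, without added vinca drug. Survival was read by sulforhodamine B binding against ethanol solvent controls. Each value is the mean of three equally treated wells.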

NCI-H522 = assay: Growth inhibition of NCI-H522 cells; format: functional; details: Homo sapiens
[2] = Growth inhibition of LOX IMV1 cells; format: functional; details: Homo sapiens
Malme-3M = assay: Growth inhibition of MALME-3M cells; format: functional; details: Homo sapiens
[3] = Cytotoxicity against MRP1 overexpressing human MCF7/VP cells after 48 hrs by SRB binding assay; format: functional, cell-based
Method in brief: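 MCF-7/VP (MRP1-expressing, Pgp-negative) cells seeded at ~15% confluency and allowed 24 h to attach. Exposed 48 h to graded concentrations without vincristine. Survival measured by SRB binding versus ethanol controls.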

HCT-15 = assay: Growth inhibition of HCT15 cells; format: functional; details: Homo sapiens
A10 [4] = assay: Prevention of paracrystal formation in rat A10 cells at 10 uM; format: functional, cell-based
OVCAR-8 = assay: Growth inhibition of OVCAR8 cells; format: functional; details: Homo sapiens
MOLT-4 = assay: Growth inhibition of MOLT4 cells; format: functional; details: Homo sapiens
MCF7 = assay: Growth inhibition of Pgp deficient MCF7 cells expressing MRP1; format: functional, cell-based; details: Homo sapiens; method in brief: as §1
HCT-116 = assay: Growth inhibition of HCT116 cells; format: functional; details: Homo sapiens
SW-620 = assay: Growth inhibition of SW620 cells; format: functional; details: Homo sapiens
SNB-19 = assay: Growth inhibition of SNB19 cells; format: functional; details: Homo sapiens
HCC 2998 = assay: Growth inhibition of HCC2998 cells; format: functional; details: Homo sapiens
NCI-H460 = assay: Growth inhibition of NCI-H460 cells; format: functional; details: Homo sapiens
RXF 393 = assay: Growth inhibition of RXF393 cells; format: functional; details: Homo sapiens
SK-OV-3 = assay: Growth inhibition of SKOV3 cells; format: functional; details: Homo sapiens
IGROV-1 = assay: Growth inhibition of IGROV1 cells; format: functional; details: Homo sapiens
UO-31 = assay: Growth inhibition of UO31 cells; format: functional; details: Homo sapiens
RPMI-8226 = assay: Growth inhibition of RPMI8226 cells; format: functional; details: Homo sapiens
A10 [5] = assay: Induction of microtubule depolymerization in rat A10 cells at 10 uM; format: functional, cell-based
Method in brief: (§2)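 Rat A-10 smooth muscle cells were grown to near confluency on glass coverslips and treated for 24 h, with ethanol as control. Microtubules were stained by indirect immunofluorescence using monoclonal anti-β-tubulin and a fluorescein-conjugated anti-mouse IgG, then imaged by confocal laser scanning microscopy.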

[6] = Growth inhibition of NCI-H322 cells; format: functional; details: Homo sapiens
NIH3T3 = assay: Induction of microtubule loss in NIH/3T3 cells after 24 hrs; format: functional, cell-based; details: Mus musculus
HL-60 = assay: Cell cycle arrest in HL60 cells assessed as accumulation in […] phase at 6 uM; format: functional, Homo sapiens
Method in brief: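 HL-60 cells exposed 24 or 48 h to drug or ethanol vehicle. Nuclei prepared by detergent-trypsin method: citrate/sucrose/DMSO buffer, trypsin, then trypsin inhibitor plus RNase A, then propidium iodide with spermine, 30 min at 4 °C. Filtered, resuspended, DNA content measured by flow cytometry. Percentages given for G0/G1, S and G2/M. Mean ± SEM.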

T47D = assay: Growth inhibition of T47D cells; format: functional; details: Homo sapiens
SF-295 = assay: Growth inhibition of SF295 cells; format: functional; details: Homo sapiens
NCI-H226 = assay: Growth inhibition of NCI-H226 cells; format: functional; details: Homo sapiens
OVCAR-5 = assay: Growth inhibition of OVCAR5 cells; format: functional; details: Homo sapiens
COLO 205 = assay: Growth inhibition of COLO205 cells; format: functional; details: Homo sapiens
OVCAR-4 = assay: Growth inhibition of OVCAR4 cells; format: functional; details: Homo sapiens
A10 [7] = assay: Induction of microtubule loss in rat A10 cells after 24 hrs; format: functional, cell-based; method in brief: as §2
MDA-MB-435 = assay: Growth inhibition of MDA-MB-435 cells; format: functional; details: Homo sapiens
BT-549 = assay: Growth inhibition of BT549 cells; format: functional; details: Homo sapiens
SF-539 = assay: Growth inhibition of SF539 cells; format: functional; details: Homo sapiens

With COc1cc(CCc2cn(Cc3ccccc3)c3nc(N)nc(C)c23)cc(OC)c1OC the GI50 (U-251) was 144 nM, the Activity (Bos taurus) was “Dose-dependent effect” and the GI50 (EKVX) was 424 nM. It also gave a GI50 (SN12C) of 537 nM, an IC50 [1] of 180 nM and a GI50 (NCI-H522) of 47.7 nM. The GI50 [2] was 250 nM, the GI50 (Malme-3M) was 283 nM and the IC50 [3] was 250 nM. The GI50 (HCT-15) was 127 nM, the Activity (A10 [4]) was “inactive” and the GI50 (OVCAR-8) was 364 nM. It also gave a GI50 (MOLT-4) of 285 nM, an IC50 (MCF7) of 280 nM and a GI50 (HCT-116) of 286 nM. For the same compound, the GI50 (SW-620) was 236 nM, the GI50 (SNB-19) was 273 nM and the GI50 (HCC 2998) was 317 nM. The GI50 (NCI-H460) was 162 nM, the GI50 (RXF 393) was 134 nM and the GI50 (SK-OV-3) was 506 nM. The GI50 (IGROV-1) was 61.1 nM, the GI50 (UO-31) was 347 nM and the GI50 (RPMI-8226) was 439 nM. For the same compound, the Activity (A10 [5]) was “Active”, the GI50 [6] was 581 nM and the Activity (NIH3T3) was “Active”. For the same compound, the Activity (HL-60) was 9.7%, the GI50 (T47D) was 563 nM and the GI50 (SF-295) was 41.8 nM. For the same compound, the GI50 (NCI-H226) was 195 nM, the GI50 (OVCAR-5) was > 1000 nM and the GI50 (COLO 205) was 190 nM. The GI50 (OVCAR-4) was 821 nM, the Activity (A10 [7]) was “Dose-dependent effect” and the GI50 (MDA-MB-435) was 10.1 nM. For the same compound, the GI50 (BT-549) was > 1000 nM and the GI50 (SF-539) was 74.5 nM.
